The source of these data is ChEMBL document CHEMBL4732162, “Design, synthesis and evaluation of novel ErbB/HDAC multitargeted inhibitors with selectivity in EGFR mutant cell lines” (Eur J Med Chem, 2021).

Test [1] in a line: Antiproliferative activity against human NCI-H820 cells incubated for 72 hrs by MTT assay. The settings on record: NCI-H820, 72 h. The format is functional, cell-based. For orientation: Tetrazolium dyes change colour on reduction, which living cells bring about.
For test [2], the system named is NCI-H1975. The test is described as follows: Down regulation of EGFR protein expression in human NCI-H1975 cells at 0.5 to 5 uM after 48 hrs by Western blot analysis. The format is functional, cell-based. The settings on record: dose 0.5-5 µM. Summed up:
(§1)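 Cells were treated with compound for 48 h and lysed on ice for 30 min in RIPA buffer with protease and phosphatase inhibitors. Lysates were cleared at 14000 g, 4 °C, and protein quantified by BCA. Samples were boiled in loading buffer, run on 10–12% SDS-PAGE and transferred to PVDF. Membranes were blocked 2 h, incubated in primary antibody overnight at 4 °C, then in secondary antibody 2 h at room temperature.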

Test [3] relates to L02. The test is described as follows: cytotoxicity against human HL-7702 cells assessed as reduction of cell viability incubated for 72 hrs by MTT assay. Type of test: ADME, cell-based. The settings on record: L02, 72 h.
Test [4] relates to NCI-H1975. The test is described as follows: Cytotoxicity against human NCI-H1975 cells assessed as inhibition of colony formation incubated for 7 days by crystal violet based colony formation assay. Type of test: functional, cell-based. Particulars: dose 0.5-5 µM, time 7.0 day. The procedure, abridged: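 NCI-H1975 cells, 1 × 10⁴/well, were seeded in 6-well plates and cultured 12 h. They were then treated with compound for 7 days. Colonies were fixed in 10% buffered formalin for 1 h and stained with crystal violet for 1 h.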

For test [5], the system named is NCI-H1975. The test is described as follows: Induction of apoptosis in human NCI-H1975 cells assessed as early apoptotic cells at 0.5 uM incubated for 48 hrs by propidium iodide and annexin-V FITC staining based flow cytometry (reference value: 6.67 %). The format is functional. On the technique in general: In flow cytometry, cells or beads pass a laser one at a time.

Test [6] has as its system NCI-H1975. Briefly: Induction of apoptosis in human NCI-H1975 cells assessed as early apoptotic cells at 2.5 uM incubated for 48 hrs by propidium iodide and annexin-V FITC staining based flow cytometry (reference value: 6.67 %). Type of test: functional.
Test [7] has as its system NCI-H1975. The test is described as follows: Induction of apoptosis in human NCI-H1975 cells assessed as late apoptotic cells at 2.5 uM incubated for 48 hrs by propidium iodide and annexin-V FITC staining based flow cytometry (Rvb =4.20 %). Type of test: functional.
The test system of test [8] is NCI-H1975. The test is described as follows: Induction of apoptosis in human NCI-H1975 cells assessed as necrotic cells at 2.5 uM incubated for 48 hrs by propidium iodide and annexin-V FITC staining based flow cytometry (Rvb =0.18% ). Type of test: functional.
Test [9] has as its system NCI-H1975. The test is described as follows: Induction of apoptosis in human NCI-H1975 cells assessed as viable cells at 2.5 uM incubated for 48 hrs by propidium iodide and annexin-V FITC staining based flow cytometry (Rvb =88.95% ). The format is functional. Particulars: read-out: Activity.
In test [10] the test system is NCI-H1975. The test is described as follows: Induction of apoptosis in human NCI-H1975 cells assessed as viable cells at 5 uM incubated for 48 hrs by propidium iodide and annexin-V FITC staining based flow cytometry (Rvb =88.95% ). Type of test: functional. The settings on record: read-out: Activity.
Test [11] concerns the target Histone deacetylase (Homo sapiens) (UniProt Q13547+O15379+Q9UBN7+Q92769+Q9UQL6+Q8WUI4+Q9BY41+Q96DB2+P56524+Q9UKV0+Q969S8). The test is described as follows: Inhibition of HDAC in human A431 cells assessed as increase in histone H3 acetylation at 0.5 to 5 uM after 48 hrs by Western blot analysis. The format is cell-based. The settings on record: A-431, dose 0.5-5 µM. Summed up: as §1
A general note: A western blot detects proteins with antibodies after separation by electrophoresis.

pIC50: −log10 of the molar value. Activity calls are given as the source filed them. No cut-off for these calls is given here. Bounds are passed on as bounds.

Consider `C=CC(=O)Nc1cc2c(Nc3ccc(F)c(Cl)c3)ncnc2cc1OCc1cn(CCCC(=O)NO)nn1`, for which the results for the negative logarithm of the IC50 (pIC50) in [1] and in test [3] were 5.76 and below 4.60, respectively. Besides, the outcome in test [2] was Active. In [4], the inhibition result was “Dose-dependent effect”. Also, the Activity worked out at 24.28% in test [5], 31.38% in [6], 14.3% in [7] and 0.36% in test [8]. Further, the viability at 2.5 µM in [9] was 54%. The viability at 5 µM in test [10] was 46.1%. The inhibition entry in test [11] was “Active”.

What is called pIC50 is the negative decadic logarithm of the IC50, by convention in mol/L.
